# Experimental data as given in paper PMC3354652 (Cancer Discovery, 2012).
# “Also recorded” adds a separate entry of the source.
# Legend:
# RIP-Tag2 tumors [1] = assay: Tumor invasion; type: in vivo, mouse
# RIP-Tag2 mice [2] = assay: Liver metastasis; type: in vivo, mouse
# RIP-Tag2 tumors [3] = assay: Tumor vascularity; type: in vivo, mouse; conditions: for intratumoral hypoxia / tumor vascularity: RIP-Tag2 mice treated from age 14 to 17 weeks; for HIF-1α protein by western blot: RIP-Tag2 tumors
# Panc-1 tumors = assay: Orthotopic Panc-1 pancreatic adenocarcinomas in nude mice; type: in vivo, mouse
# [4] = system: Snail1, N-cadherin, vimentin; assay: Western blot of mesenchymal markers in RIP-Tag2 tumors; type: in vivo, mouse; conditions: for bands for Snail1, N-cadherin and vimentin in western blots: RIP-Tag2 tumors treated from age 14 to 15 weeks
# Summary of the method: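 Tumors came from RIP-Tag2 mice treated from age 14 to 15 weeks with vehicle, anti-VEGF antibody, a kinase inhibitor, or a combination. Snail1, N-cadherin and vimentin were immunoblotted in tumor lysates. Bands were quantified by densitometry and expressed as fold over vehicle. Groups had 4-8 surviving mice. Groups were compared by Student's t test or ANOVA with Fisher's multiple-comparison test.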
# RIP-Tag2 tumors [5] = assay: Tumor size; type: in vivo, mouse; conditions: RIP-Tag2 mice treated from age 14 to 17 weeks
# RIP-Tag2 mice [6] = assay: Survival of RIP-Tag2 mice; type: in vivo, mouse
# RIP-Tag2 tumors [7] = conditions: RIP-Tag2 mice; cited from earlier work
# c-Met = c-Met mRNA, total c-Met and phospho-c-Met in RIP-Tag2 tumors; type: in vivo, mouse; conditions: RIP-Tag2 tumors treated from age 14 to 15 weeks
# [8] = RIP-Tag2 mice treated from age 14 to 17 weeks
# [9] = RIP-Tag2 mice age 14 to 17 weeks, vs corresponding group without PF-04217903
# [10] = RIP-Tag2 mice treated from age 14 to 20 weeks
# [11] = western blot, treated from age 14 to 15 weeks
smiles,measurement,setting,value
"C[C@@H](Oc1cc(-c2cnn(C3CCNCC3)c2)cnc1N)c1c(Cl)ccc(F)c1Cl [PF-02341066, crizotinib]",tumor invasiveness: Invasion index and trapped acinar cells,RIP-Tag2 tumors [1]; [8],reduced invasiveness
same,liver metastases found per mouse,"RIP-Tag2 mice [2]; RIP-Tag2 mice treated for 3 weeks, vehicle average of 20 per mouse",4
same,mice with liver metastases visible microscopically,RIP-Tag2 mice [2]; [8],3 of 4
same,intratumoral hypoxia,RIP-Tag2 tumors [3],did not change
same,tumor vascularity,RIP-Tag2 tumors [3],did not change
OCCn1cc(-c2cnc3nnn(Cc4ccc5ncccc5c4)c3n2)cn1 [PF-04217903],vascular pruning and intratumoral hypoxia,Panc-1 tumors; 3 weeks treatment,little effect
same,average decrease in volume of metastases (metastatic tumor burden),RIP-Tag2 mice [2]; [9],78%
same,reduction in mean diameter of liver metastases when PF-04217903 was combined,RIP-Tag2 mice [2]; [9],40%
same,mice with liver metastases visible microscopically,RIP-Tag2 mice [2]; [8],1 of 7 and one of 7
same,"bands for Snail1, N-cadherin and vimentin in western blots",[4],weaker
same,tumor vascularity,RIP-Tag2 tumors [3],no reduction in overall vascularity
same,HIF-1α protein by western blot,RIP-Tag2 tumors [3],not increased
"COc1cc2nccc(Oc3ccc(NC(=O)C4(C(=O)Nc5ccc(F)cc5)CC4)cc3)c2cc1OC [XL184, cabozantinib]",mean sectional area of tumors,RIP-Tag2 tumors [5],0.7 ± 0.1 mm^2
same,area density of trapped amylase-positive acinar cells in tumors,RIP-Tag2 tumors [1]; [8],2.6 ± 0.4%
same,fewer amylase-positive (trapped acinar) cells than 14-week old onset controls,"RIP-Tag2 tumors [1]; RIP-Tag2 mice treated from age 14 to 17 weeks, onset controls 4.8 ± 0.5%",46%
same,tumor shape and invasiveness,RIP-Tag2 tumors [1]; younger RIP-Tag2 mice treated from age 10 to 14 weeks,rounder and less invasive
same,mice surviving until the experiment ended at age 20 weeks,RIP-Tag2 mice [6]; RIP-Tag2 mice treated from 14 weeks of age,all
same,overall survival versus vehicle or anti-VEGF antibody,RIP-Tag2 mice [6]; RIP-Tag2 mice treated from age 10 to 14 weeks,better overall survival
same,survival at 20 weeks,"RIP-Tag2 mice [6]; RIP-Tag2 mice, treatment beginning at age 14 weeks, n = 6",100%
same,liver micrometastases found,"RIP-Tag2 mice [2]; RIP-Tag2 mice treated from age 10 to 14 weeks, 5 mice",none
same,mice with liver metastases visible microscopically,RIP-Tag2 mice [2]; [8],none were detected; also recorded: None of 5
same,mice with small liver metastases,RIP-Tag2 mice [2]; [10],5 of 6
same,number of liver metastases per sectional area,RIP-Tag2 mice [2]; [10],0.3 ± 0.2 metastases/mm^2
same,"bands for Snail1, N-cadherin and vimentin in western blots",[4],"less Snail1, N-cadherin, and vimentin"
same,reduction in tumor vascularity,"RIP-Tag2 tumors [3]; RIP-Tag2 mice, 3 weeks treatment",79%
"COc1cc2c(Oc3ccc(NC(=O)C4(C(=O)Nc5ccc(F)cc5)CC4)cc3F)ccnc2cc1OCCCN1CCOCC1 [XL880, foretinib]",invasion and tumor cells in the liver,RIP-Tag2 tumors [7],decreases invasion and the appearance of tumor cells in the liver
same,tumor growth,RIP-Tag2 tumors [7],slows tumor growth
CCN(CC)CCNC(=O)c1c(C)[nH]c(/C=C2\C(=O)Nc3ccc(F)cc32)c1C [sunitinib],"c-Met mRNA expression, fold the control value",c-Met,6 fold
same,mean sectional area of tumors,RIP-Tag2 tumors [5],3.7 ± 0.8 mm^2
same,"sectional area of tumors, less than age-matched vehicle controls",RIP-Tag2 tumors [5],78%
same,tumor invasiveness: Invasion index and trapped acinar cells,RIP-Tag2 tumors [1]; [8],significantly greater
same,intratumoral hypoxia assessed by pimonidazole staining,Panc-1 tumors; 3 weeks treatment,doubling
same,invasiveness reflected by intratumoral acinar cells stained for amylase,Panc-1 tumors; 3 weeks treatment,exaggerated
same,reduction in tumor vascularity,Panc-1 tumors; 3 weeks treatment,75%
same,tumor growth by bioluminescence imaging,Panc-1 tumors; 3 weeks treatment,grew slower
same,mice with micrometastases in the liver,Panc-1 tumors; early stage,4 of 6
same,survival during the 3-week treatment,"RIP-Tag2 mice [6]; RIP-Tag2 mice, age 14 to 17 weeks, vehicle 42%",80%
same,number of liver metastases per sectional area,RIP-Tag2 mice [2]; 17-week old RIP-Tag2 mice treated for 3 weeks,1.3 ± 1.2 metastases/mm^2
same,number of liver metastases compared to the 17-week old vehicle group,RIP-Tag2 mice [2]; [8],twice
same,size of liver metastases compared to vehicle group,RIP-Tag2 mice [2]; [8],4 times
same,mean diameter of liver metastases,"RIP-Tag2 mice [2]; RIP-Tag2 mice treated from age 14 to 17 weeks, vehicle 90 ± 9 μm",369 ± 267 μm
same,"N-cadherin densitometry value, times greater than vehicle",[4]; [11],10 times
same,"Snail1 densitometry value, times greater than vehicle",[4]; [11],3 times
same,"vimentin densitometry value, times greater than vehicle",[4]; [11],5 times
same,intratumoral hypoxia,RIP-Tag2 tumors [3],greater hypoxia
same,tumor vascularity,RIP-Tag2 tumors [3],fewer blood vessels
same,HIF-1α protein by western blot,RIP-Tag2 tumors [3],greater
